How the values were obtained:
[1] = biological target: Tyrosine-protein kinase Fyn (Homo sapiens) (UniProt P06241); test: Inhibition of human recombinant FYN at 40 nM in presence of ATP by radiometric assay relative to control
[2] = biological target: Cyclin-dependent kinase 18 (Homo sapiens) (UniProt Q07002); test: Inhibition of human recombinant PCTAIRE3 at 40 nM in presence of ATP by radiometric assay relative to control
[3] = biological target: Serine/threonine-protein kinase PAK 3 (Homo sapiens) (UniProt O75914); test: Inhibition of human recombinant PAK3 at 40 nM related to control ULK1
[4] = biological target: Serine/threonine-protein kinase PLK3 (Homo sapiens) (UniProt Q9H4B4); test: Inhibition of human recombinant PLK3 at 40 nM related to control ULK1
[5] = biological target: Leukocyte tyrosine kinase receptor (Homo sapiens) (UniProt P29376); test: Inhibition of human recombinant LTK at 15 nM in presence of ATP by radiometric assay relative to control
[6] = biological target: T1, Tyrosine-protein kinase TXK (Homo sapiens) (UniProt P42681); test: Inhibition of human recombinant TXK at 15 nM in presence of ATP by radiometric assay relative to control
T1 sequence (whole entry): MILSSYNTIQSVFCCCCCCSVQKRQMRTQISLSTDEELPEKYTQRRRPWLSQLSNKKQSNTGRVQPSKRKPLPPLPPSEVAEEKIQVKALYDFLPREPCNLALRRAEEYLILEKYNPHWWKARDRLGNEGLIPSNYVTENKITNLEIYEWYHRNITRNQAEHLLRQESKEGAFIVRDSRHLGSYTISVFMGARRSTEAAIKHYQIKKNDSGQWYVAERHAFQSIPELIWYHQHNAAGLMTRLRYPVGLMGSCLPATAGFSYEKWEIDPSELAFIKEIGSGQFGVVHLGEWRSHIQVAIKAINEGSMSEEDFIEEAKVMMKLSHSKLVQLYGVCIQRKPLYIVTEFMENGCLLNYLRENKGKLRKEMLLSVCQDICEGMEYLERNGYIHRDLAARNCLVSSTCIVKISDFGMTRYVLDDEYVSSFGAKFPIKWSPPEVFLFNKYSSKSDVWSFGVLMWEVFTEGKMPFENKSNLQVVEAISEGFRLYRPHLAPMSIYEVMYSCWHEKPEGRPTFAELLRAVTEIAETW

[7] = biological target: MAP kinase-interacting serine/threonine-protein kinase 2 (Homo sapiens, UniProt Q9HBH9); test: Inhibition of human recombinant MNK2 at 15 nM related to control ULK1
[8] = biological target: T2, Beta-adrenergic receptor kinase 1 (Homo sapiens) (UniProt P25098); test: Inhibition of human recombinant BARK1 at 500 nM in presence of ATP by radiometric assay relative to control
T2 sequence (whole entry): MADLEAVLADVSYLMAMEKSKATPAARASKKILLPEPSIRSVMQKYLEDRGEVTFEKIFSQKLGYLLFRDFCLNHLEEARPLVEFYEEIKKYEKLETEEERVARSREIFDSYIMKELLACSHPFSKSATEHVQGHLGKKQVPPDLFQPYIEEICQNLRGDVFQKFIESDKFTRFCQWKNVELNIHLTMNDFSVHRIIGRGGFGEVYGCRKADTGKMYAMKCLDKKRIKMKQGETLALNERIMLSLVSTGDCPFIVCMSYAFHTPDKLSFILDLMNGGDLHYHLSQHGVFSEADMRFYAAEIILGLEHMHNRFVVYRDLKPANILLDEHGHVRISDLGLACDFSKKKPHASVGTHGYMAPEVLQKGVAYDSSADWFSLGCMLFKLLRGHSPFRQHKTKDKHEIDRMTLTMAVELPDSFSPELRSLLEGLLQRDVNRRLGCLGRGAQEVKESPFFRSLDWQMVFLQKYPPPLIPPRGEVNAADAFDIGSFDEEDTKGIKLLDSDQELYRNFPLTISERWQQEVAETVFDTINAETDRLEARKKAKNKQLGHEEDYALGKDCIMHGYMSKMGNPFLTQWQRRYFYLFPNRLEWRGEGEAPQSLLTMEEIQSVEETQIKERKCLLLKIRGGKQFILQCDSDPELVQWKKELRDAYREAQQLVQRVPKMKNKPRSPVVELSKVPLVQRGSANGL
How it was run: (§1)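 Part of a radiometric in vitro activity panel of 327 recombinant human kinases. Each kinase was tested in duplicate at one inhibitor concentration. Activity remaining was expressed as a percentage of the vehicle control, and percent inhibition was taken as 100 minus that value.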

[9] = biological target: Bone morphogenetic protein receptor type-1B (Homo sapiens) (UniProt O00238); test: Inhibition of human recombinant BMPR1B at 500 nM in presence of ATP by radiometric assay relative to control; how it was run: as §1
[10] = biological target: T1, Tyrosine-protein kinase TXK (Homo sapiens); test: Inhibition of human recombinant TXK at 500 nM in presence of ATP by radiometric assay relative to control
[11] = biological target: T3, Serine/threonine-protein kinase NLK (Homo sapiens) (UniProt Q9UBE8); test: Inhibition of human recombinant NLK at 500 nM related to control ULK1
T3 sequence (whole entry): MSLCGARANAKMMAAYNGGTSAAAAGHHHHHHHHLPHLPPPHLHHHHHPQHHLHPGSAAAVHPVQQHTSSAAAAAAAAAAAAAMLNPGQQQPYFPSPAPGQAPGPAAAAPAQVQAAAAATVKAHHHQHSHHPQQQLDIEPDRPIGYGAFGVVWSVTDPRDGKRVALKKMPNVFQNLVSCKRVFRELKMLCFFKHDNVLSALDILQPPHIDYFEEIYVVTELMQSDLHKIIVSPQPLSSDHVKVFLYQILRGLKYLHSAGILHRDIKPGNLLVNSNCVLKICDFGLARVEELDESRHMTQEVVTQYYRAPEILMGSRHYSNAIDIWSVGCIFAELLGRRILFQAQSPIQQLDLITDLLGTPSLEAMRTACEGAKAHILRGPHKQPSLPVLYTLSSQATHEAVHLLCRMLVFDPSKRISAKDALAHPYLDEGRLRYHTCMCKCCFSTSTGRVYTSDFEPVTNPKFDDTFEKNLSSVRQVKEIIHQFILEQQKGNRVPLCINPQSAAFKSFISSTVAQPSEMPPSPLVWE

[12] = biological target: Tyrosine-protein kinase Tec (Homo sapiens) (UniProt P42680); test: Inhibition of human recombinant TEC at 500 nM in presence of ATP by radiometric assay relative to control
Sequence of Tyrosine-protein kinase Tec (Homo sapiens) (P42680 whole entry, looked up): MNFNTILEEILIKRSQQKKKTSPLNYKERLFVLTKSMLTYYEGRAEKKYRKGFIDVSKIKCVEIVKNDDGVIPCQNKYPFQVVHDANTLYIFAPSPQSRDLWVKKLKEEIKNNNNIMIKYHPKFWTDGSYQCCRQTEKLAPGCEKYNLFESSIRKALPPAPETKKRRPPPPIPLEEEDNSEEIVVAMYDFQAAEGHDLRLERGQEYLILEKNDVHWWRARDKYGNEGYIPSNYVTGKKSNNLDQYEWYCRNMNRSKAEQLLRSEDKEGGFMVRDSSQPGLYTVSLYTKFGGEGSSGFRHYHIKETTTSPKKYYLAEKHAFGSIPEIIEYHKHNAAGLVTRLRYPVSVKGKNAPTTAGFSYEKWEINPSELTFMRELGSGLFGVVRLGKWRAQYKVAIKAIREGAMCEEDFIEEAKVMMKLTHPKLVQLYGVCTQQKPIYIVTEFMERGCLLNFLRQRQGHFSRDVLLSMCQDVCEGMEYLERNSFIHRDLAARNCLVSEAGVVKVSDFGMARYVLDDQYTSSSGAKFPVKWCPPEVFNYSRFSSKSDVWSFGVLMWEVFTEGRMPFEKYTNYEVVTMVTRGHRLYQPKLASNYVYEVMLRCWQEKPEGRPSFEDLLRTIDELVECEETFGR

Sequence of Leukocyte tyrosine kinase receptor (Homo sapiens) (P29376 whole entry): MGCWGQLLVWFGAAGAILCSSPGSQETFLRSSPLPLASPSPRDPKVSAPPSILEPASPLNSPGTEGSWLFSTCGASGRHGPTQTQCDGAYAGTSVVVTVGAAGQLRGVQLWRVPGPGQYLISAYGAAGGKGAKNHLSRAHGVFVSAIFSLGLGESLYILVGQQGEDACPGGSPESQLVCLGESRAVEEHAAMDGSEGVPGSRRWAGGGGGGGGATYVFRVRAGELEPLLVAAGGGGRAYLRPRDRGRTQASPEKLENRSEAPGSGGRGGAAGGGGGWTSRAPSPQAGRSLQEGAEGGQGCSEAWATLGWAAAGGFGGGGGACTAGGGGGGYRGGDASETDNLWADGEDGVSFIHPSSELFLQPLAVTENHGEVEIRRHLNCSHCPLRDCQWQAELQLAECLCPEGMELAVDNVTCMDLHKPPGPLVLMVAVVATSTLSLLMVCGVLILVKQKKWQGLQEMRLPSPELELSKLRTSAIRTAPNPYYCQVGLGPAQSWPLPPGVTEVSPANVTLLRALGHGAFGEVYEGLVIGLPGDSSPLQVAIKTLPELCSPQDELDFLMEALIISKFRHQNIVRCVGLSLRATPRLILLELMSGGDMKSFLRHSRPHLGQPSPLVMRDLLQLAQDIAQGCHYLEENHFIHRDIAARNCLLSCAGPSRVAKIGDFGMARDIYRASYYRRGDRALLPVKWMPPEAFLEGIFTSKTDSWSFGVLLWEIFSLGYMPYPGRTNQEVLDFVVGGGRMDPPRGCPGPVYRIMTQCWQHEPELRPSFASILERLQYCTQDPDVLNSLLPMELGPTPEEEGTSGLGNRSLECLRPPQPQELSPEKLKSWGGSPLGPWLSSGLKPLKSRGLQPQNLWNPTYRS
Sequence of Tyrosine-protein kinase Fyn (Homo sapiens) (P06241 2-537 limits assumed): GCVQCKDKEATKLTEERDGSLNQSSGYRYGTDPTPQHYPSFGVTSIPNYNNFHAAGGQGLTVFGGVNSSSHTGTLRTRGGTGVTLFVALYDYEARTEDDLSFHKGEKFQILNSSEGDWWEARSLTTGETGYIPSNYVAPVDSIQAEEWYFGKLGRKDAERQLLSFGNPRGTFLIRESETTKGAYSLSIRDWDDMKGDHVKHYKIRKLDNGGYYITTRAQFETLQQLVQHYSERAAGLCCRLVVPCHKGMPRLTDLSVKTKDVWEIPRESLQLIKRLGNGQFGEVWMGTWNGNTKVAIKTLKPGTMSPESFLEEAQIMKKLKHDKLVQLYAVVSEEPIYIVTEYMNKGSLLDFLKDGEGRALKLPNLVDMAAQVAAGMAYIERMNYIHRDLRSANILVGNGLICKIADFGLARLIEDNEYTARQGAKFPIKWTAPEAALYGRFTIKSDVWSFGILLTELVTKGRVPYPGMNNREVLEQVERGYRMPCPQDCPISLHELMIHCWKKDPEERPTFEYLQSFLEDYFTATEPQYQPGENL
Sequence of Serine/threonine-protein kinase PAK 3 (Homo sapiens) (O75914 whole entry, looked up): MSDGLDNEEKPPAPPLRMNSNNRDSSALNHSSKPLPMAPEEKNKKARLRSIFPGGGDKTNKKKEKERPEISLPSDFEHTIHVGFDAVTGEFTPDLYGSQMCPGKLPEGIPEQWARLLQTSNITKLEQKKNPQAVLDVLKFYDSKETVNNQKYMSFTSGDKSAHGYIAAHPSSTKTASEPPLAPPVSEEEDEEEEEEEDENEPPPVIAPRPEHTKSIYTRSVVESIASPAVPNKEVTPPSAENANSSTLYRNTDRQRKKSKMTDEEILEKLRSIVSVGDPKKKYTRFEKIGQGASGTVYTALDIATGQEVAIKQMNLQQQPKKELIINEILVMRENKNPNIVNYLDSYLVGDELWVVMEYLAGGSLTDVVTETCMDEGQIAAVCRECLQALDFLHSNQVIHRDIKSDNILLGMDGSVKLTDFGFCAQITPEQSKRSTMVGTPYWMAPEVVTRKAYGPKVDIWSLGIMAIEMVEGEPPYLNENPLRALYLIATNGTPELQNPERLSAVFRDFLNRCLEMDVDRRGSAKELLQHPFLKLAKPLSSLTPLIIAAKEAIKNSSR
Sequence of Bone morphogenetic protein receptor type-1B (Homo sapiens) (O00238 whole entry): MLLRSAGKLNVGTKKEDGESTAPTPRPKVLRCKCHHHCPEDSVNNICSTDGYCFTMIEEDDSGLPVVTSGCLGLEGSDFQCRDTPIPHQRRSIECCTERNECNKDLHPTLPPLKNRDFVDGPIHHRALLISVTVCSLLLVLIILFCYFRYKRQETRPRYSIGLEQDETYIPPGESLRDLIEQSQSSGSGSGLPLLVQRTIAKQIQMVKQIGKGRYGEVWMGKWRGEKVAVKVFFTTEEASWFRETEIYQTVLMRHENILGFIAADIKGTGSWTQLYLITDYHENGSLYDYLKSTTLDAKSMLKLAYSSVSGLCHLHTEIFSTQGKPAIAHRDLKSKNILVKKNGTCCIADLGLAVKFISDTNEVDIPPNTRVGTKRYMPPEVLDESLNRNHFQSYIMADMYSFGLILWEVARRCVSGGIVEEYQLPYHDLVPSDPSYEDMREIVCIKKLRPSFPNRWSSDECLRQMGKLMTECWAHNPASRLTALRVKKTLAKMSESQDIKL
Sequence of Cyclin-dependent kinase 18 (Homo sapiens) (Q07002 whole entry): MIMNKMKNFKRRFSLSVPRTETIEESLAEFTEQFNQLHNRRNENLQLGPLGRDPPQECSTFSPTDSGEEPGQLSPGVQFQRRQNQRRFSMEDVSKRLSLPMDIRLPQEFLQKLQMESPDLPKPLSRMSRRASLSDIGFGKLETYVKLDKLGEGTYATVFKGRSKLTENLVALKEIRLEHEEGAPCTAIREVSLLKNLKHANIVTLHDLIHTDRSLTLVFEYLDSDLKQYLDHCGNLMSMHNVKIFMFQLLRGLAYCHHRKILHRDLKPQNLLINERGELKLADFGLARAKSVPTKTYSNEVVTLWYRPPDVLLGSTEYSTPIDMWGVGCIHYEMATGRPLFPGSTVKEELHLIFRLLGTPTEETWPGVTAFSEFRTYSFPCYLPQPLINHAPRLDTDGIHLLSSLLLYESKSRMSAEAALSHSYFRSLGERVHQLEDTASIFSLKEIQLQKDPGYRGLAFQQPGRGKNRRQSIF
Sequence of Serine/threonine-protein kinase PLK3 (Homo sapiens) (Q9H4B4 whole entry, looked up): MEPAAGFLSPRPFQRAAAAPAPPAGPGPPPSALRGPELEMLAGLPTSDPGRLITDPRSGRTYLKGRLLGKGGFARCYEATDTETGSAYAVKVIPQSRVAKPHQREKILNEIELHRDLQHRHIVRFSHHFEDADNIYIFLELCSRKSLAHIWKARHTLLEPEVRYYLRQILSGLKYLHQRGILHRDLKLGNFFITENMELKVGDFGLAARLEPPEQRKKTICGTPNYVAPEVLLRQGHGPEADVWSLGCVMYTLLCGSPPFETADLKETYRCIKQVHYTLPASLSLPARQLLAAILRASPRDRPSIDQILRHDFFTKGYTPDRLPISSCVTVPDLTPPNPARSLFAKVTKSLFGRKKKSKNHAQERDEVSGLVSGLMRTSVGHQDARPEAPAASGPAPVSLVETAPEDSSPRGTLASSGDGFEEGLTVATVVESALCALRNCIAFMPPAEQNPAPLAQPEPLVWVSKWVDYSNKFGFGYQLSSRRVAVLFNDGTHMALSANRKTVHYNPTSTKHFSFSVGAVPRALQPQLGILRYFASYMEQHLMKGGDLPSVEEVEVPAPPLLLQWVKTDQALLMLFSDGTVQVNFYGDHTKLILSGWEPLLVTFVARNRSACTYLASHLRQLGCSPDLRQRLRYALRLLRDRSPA
Sequence of MAP kinase-interacting serine/threonine-protein kinase 2 (Q9HBH9 whole entry, looked up): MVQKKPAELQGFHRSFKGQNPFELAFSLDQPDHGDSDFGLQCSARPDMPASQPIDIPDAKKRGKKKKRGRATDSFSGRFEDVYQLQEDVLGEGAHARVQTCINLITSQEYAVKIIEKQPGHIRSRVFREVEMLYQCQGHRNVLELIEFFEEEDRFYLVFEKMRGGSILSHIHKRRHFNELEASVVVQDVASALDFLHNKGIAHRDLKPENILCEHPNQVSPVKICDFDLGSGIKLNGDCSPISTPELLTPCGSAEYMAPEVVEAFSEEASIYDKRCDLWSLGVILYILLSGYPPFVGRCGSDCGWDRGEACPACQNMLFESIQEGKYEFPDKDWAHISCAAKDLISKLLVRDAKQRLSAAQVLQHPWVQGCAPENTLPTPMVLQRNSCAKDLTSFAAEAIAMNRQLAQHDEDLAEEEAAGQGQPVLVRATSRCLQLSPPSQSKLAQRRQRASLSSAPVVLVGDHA

O=C(N[C@@H](C1CC1)C(F)(F)F)c1cc(-c2cnn3cc(-c4ccc(F)cc4)cnc23)cs1
inhibition [1]: 0% | inhibition [2]: 31% | fold change (FC) [3]: 0 | fold change (FC) [4]: 0

CC(C)[C@H](NC(=O)c1cc(-c2cnn3cc(-c4ccc(OCCN5CCCCC5)cc4)cnc23)cs1)C(F)(F)F
inhibition [5]: 0% | inhibition [6]: 59% | fold change (FC) [7]: 0.3

CNC(=O)c1ccccc1Oc1nc(Nc2cc(OC)c(OC)c(OC)c2)ncc1Br
inhibition [8]: 8% | inhibition [9]: 0% | inhibition [10]: 17% | fold change (FC) [11]: 0.05 | inhibition [12]: 2%
